Source: ChEMBL document CHEMBL3351962, “Discovery of 1H-indole-2-carboxamides as novel inhibitors of the androgen receptor binding function 3 (BF3)” (J Med Chem, 2014)
Calls of active or inactive are those of the source. The rule behind the calls is not given here.

Assays:
Androgen receptor [1] = target: T1, Androgen receptor (Homo sapiens, UniProt P10275); test: Inhibition of androgen receptor binding function 3 in eGFP-expressing human LNCAP cells containing androgen-responsive probasin-derived promoter assessed as reduction in androgen receptor transcriptional activity after 3 days; assay type: cell-based
T1 sequence (P10275 whole entry): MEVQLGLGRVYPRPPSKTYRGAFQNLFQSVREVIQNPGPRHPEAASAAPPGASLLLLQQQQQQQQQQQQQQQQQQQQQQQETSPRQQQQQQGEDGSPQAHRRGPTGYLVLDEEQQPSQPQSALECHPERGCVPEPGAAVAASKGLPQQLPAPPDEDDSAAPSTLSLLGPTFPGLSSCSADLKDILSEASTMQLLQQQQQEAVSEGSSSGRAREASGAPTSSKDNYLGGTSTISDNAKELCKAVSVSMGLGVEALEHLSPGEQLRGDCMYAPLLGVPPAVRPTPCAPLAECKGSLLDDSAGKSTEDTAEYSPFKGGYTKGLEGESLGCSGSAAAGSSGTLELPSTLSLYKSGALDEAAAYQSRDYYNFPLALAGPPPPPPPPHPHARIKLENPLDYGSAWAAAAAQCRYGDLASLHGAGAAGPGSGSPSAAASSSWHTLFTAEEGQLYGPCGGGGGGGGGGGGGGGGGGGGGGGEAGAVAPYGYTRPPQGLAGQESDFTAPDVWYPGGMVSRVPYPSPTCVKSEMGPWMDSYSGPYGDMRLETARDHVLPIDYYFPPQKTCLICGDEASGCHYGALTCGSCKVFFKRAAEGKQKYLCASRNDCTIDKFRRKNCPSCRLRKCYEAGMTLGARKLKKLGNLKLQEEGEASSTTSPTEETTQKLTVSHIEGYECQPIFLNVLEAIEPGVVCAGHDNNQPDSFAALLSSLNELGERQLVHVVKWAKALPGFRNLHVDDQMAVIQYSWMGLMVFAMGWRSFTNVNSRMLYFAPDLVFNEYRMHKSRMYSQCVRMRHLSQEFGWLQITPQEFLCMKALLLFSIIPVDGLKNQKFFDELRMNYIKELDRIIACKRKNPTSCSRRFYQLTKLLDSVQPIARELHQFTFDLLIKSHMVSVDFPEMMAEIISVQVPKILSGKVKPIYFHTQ
Procedure, shortened: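 eGFP reporter of AR transcriptional activity in LNCaP cells; concentration titration (0−12.5 μM in dose-response); mean of two independent experiments in triplicate (n = 6), SEM; IC50 by fitting log inhibitor concentration vs % activation.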

Androgen receptor [2] = target: T1, Androgen receptor; test: Inhibition of androgen receptor binding function 3 in human LNCAP cells containing androgen-responsive probasin-derived promoter assessed as reduction in PSA expression after 3 days by […] assay; assay type: cell-based
Procedure, shortened: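 PSA levels measured in LNCaP cells across a dose range (0−6.25 μM in dose-response curve); IC50 from the dose-dependent decrease of PSA.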

[3] = target: T2, Androgen receptor (Homo sapiens) (UniProt P10275); test: Displacement of SRC2 peptide from activation function 2 domain of androgen receptor (unknown origin)
T2 sequence (whole entry): T1 sequence (P10275 whole entry)

[4] = target: T2, Androgen receptor (Homo sapiens); test: Displacement of androgen from androgen binding site of androgen receptor (unknown origin)
[5] = target: T2, Androgen receptor (Homo sapiens); test: Inhibition of androgen receptor binding function 3 in eGFP-expressing human LNCAP cells containing androgen-responsive probasin-derived promoter assessed as reduction in androgen receptor transcriptional activity at 3 uM after 3 days; assay type: cell-based
[6] = Solubility of the compound at high drug level; assay type: physicochemical
MR49F = test: Antiproliferative activity against enzalutamide-resistant human MR49F cells at 10 uM after 4 days by MTS assay; assay type: functional, cell-based
[7] = Antiproliferative activity against enzalutamide-resistant human MR49F cells after 4 days by MTS assay; assay type: functional, cell-based; settings: 96 h
Procedure, shortened: (§1)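 MTS viability assay in LNCaP (androgen-stimulated), enzalutamide-resistant MR49F (LNCaP-derived) and androgen-independent PC3 cells; compounds added in serial concentrations, viability read after 4 days of incubation; IC50 from dose-response curves.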

Androgen receptor [8] = target: T1, Androgen receptor
PC-3 = test: Antiproliferative activity against androgen receptor-independent human PC3 cells after 4 days by MTS assay; assay type: functional, cell-based; procedure, shortened: as §1
LNCaP = test: Antiproliferative activity against human LNCAP cells after 4 days by MTS assay; assay type: functional, cell-based; settings: 96 h; procedure, shortened: as §1
[9] = target: T2, Androgen receptor (Homo sapiens); test: Direct reversible binding affinity to super-streptavidin bound biotinylated androgen receptor ligand binding domain (unknown origin) expressed in Escherichia coli BL21 by bio-layer Interferometry assay
Procedure, shortened: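 Biolayer interferometry of direct, reversible binding to AR LBD; dose-response with compound at 0−50 μM or 0−100 μM.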

| IC50 (Androgen receptor [1]) [µM] | IC50 (Androgen receptor [2]) [µM] | inhibition [3] | inhibition [4] | inhibition [5] [%] | solubility [6] | IC50 (Androgen receptor [8]) [µM] | IC50 (LNCaP) [µM] | Activity [9] | Compound | inhibition (MR49F) | IC50 [7] [µM] | inhibition (PC-3) |
| --- | --- | --- | --- | --- | --- | --- | --- | --- | --- | --- | --- | --- |
| 15.7 | 8.09 | inactive | inactive | > 50 |  |  |  |  | CN(Cc1ccc(Br)o1)C(=O)c1cc2ccc(F)cc2[nH]1 |  |  |  |
| 3.38 | 5.45 | inactive | inactive | > 50 |  |  |  |  | CN(Cc1cccs1)C(=O)c1cc2ccc(F)cc2[nH]1 |  |  |  |
| 9.44 | 6.56 | inactive | inactive | > 50 |  |  |  |  | Cc1ccc(CN(C)C(=O)c2cc3cc(F)ccc3[nH]2)o1 |  |  |  |
| 0.43 | 0.53 | inactive | inactive | > 50 | Insoluble |  |  |  | CC(C)N(Cc1ccco1)C(=O)c1cc2ccc(F)cc2[nH]1 |  |  |  |
| 0.7 | 0.84 | inactive | inactive | > 50 |  | 2.18 | 0.55 | Active | Cc1ccc(CN(C(=O)c2cc3ccc(F)cc3[nH]2)C(C)C)o1 |  | 1.31 | inactive |
| 3.53 | 3.06 | inactive | inactive | > 50 |  |  |  |  | CN(Cc1ccc(Br)s1)C(=O)c1cc2ccc(F)cc2[nH]1 |  |  |  |
| 4.04 | 5.48 | inactive | inactive | > 50 |  |  |  |  | O=C(c1cc2ccc(F)cc2[nH]1)N(Cc1ccco1)Cc1ccco1 |  |  |  |

The next lines start with the molecule.

| Compound | IC50 (Androgen receptor [1]) [µM] | IC50 (Androgen receptor [2]) [µM] | inhibition [3] | inhibition [4] | inhibition [5] [%] | solubility [6] | IC50 (Androgen receptor [8]) [µM] | IC50 (LNCaP) [µM] | Activity [9] | inhibition (MR49F) | IC50 [7] [µM] | inhibition (PC-3) |
| --- | --- | --- | --- | --- | --- | --- | --- | --- | --- | --- | --- | --- |
| Cc1ccc2cc(C(=O)N(Cc3ccco3)C(C)C)[nH]c2c1 | 1.02 | 0.85 | inactive | inactive | > 50 |  |  |  |  |  |  |  |
| CC(C)N(Cc1ccco1)C(=O)c1cc2cc(F)ccc2[nH]1 | 0.6 | 0.5 | inactive | inactive | > 50 | Insoluble |  |  |  |  |  |  |
| CNC(=O)c1ccc(N2C(=S)N(c3ccc(C#N)c(C(F)(F)F)c3)C(=O)C2(C)C)cc1F |  |  |  |  |  |  |  |  |  | inactive |  |  |
| Cc1ccc2cc(C(=O)N(Cc3ccc(C)o3)C(C)C)[nH]c2c1 | 2.89 | 1.65 | inactive | inactive | > 50 |  |  |  |  |  |  |  |
| Cc1ccc2[nH]c(C(=O)N(Cc3ccc(C)o3)C(C)C)cc2c1 | 2.67 | 1.77 | inactive | inactive | > 50 |  |  |  |  |  |  |  |
| COCCN(Cc1ccco1)C(=O)c1cc2cc(F)ccc2[nH]1 | 6.47 | 6.62 | inactive | inactive | > 50 |  |  |  |  |  |  |  |
| Cc1ccc2[nH]c(C(=O)N(Cc3ccco3)C(C)C)cc2c1 | 1.3 | 1.2 | inactive | inactive | > 50 |  |  |  |  |  |  |  |
| CC(C)N(Cc1ccco1)C(=O)c1cc2cc(C(F)(F)F)ccc2[nH]1 | 5.2 | 5.29 | inactive | inactive | > 50 |  |  |  |  |  |  |  |
| N#CCCN(Cc1ccccc1)C(=O)c1cc2ccccc2[nH]1 | 7.51 | 4.58 | inactive | inactive | > 50 |  |  |  |  |  |  |  |
| Cc1ccc(CN(C(=O)c2cc3ccccc3[nH]2)C(C)C)o1 | 3.32 | 3.42 | inactive | inactive | > 50 |  |  |  | Dose-dependent effect |  |  |  |
| Cc1ccc(CN(C(=O)c2cc3cc(F)ccc3[nH]2)C(C)C)o1 | 1.1 | 1.38 | inactive | inactive | > 50 |  |  |  |  |  |  |  |
| Cc1ccc(CN(C(=O)c2cc3cccc(F)c3[nH]2)C(C)C)o1 | 1 | 1.2 | inactive | inactive | > 50 |  |  |  |  |  |  |  |
